Reference: ChEMBL document CHEMBL4342456, “Preventing Morphine-Seeking Behavior through the Re-Engineering of Vincamine's Biological Activity” (J Med Chem, 2020)
The source made the active and inactive calls. The calls are words filed in the database; no cut-off is given here.

What was measured:
[1] = target: T1, Neuropeptide S receptor (Homo sapiens) (UniProt Q6W5P4); experiment: Antagonist activity at human Gq-coupled NPSR1b expressed in human U2OS cells assessed as inhibition in neuropeptide S-induced beta-arrestin 2 recruitment at 20 uM incubated for 30 mins followed by neuropeptide S addition and measured after 90 or 180 mins by pathhunter beta-arrestin assay relative to control; assay type: cell-based
T1 sequence (whole entry): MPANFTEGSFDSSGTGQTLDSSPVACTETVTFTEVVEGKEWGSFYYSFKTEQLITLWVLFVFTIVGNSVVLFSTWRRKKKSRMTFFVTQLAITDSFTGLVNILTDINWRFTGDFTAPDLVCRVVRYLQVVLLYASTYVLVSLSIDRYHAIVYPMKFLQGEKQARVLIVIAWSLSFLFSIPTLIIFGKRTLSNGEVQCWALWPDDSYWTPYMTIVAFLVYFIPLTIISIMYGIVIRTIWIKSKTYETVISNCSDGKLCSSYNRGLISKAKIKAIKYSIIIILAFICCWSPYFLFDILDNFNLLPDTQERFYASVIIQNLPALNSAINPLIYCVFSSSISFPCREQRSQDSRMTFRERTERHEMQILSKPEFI
Outline: (§1)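 PathHunter beta-arrestin recruitment, antagonist mode, run at DiscoverX. Cells seeded and held at 37 °C, then preincubated with test sample for 30 min at 37 °C or room temperature (1% vehicle). Agonist then added at EC80 for 90 or 180 min. IC50 comes from concentration–response runs in the same format.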

[2] = target: C-X-C chemokine receptor type 4 (Homo sapiens) (UniProt P61073); experiment: Antagonist activity at human Gi/o-coupled CXCR4 expressed in mouse C2C12 cells assessed as inhibition in CXCL12-induced beta-arrestin 2 recruitment at 20 uM incubated for 30 mins followed by CXCL12 addition and measured after 90 or 180 mins by pathhunter beta-arrestin assay relative to control; assay type: cell-based; outline: as §1
[3] = target: C-C chemokine receptor type 8 (Homo sapiens, UniProt P51685); experiment: (§2) Antagonist activity at human CCR8 expressed in CHOK1 cells assessed as inhibition in CCL1-induced beta-arrestin 2 recruitment at 20 uM incubated for 30 mins followed by CCL1 addition and measured after 90 or 180 mins by pathhunter beta-arrestin assay relative to control; assay type: cell-based; outline: as §1
[4] = target: T2, Prostacyclin receptor (Homo sapiens, UniProt P43119); experiment: Antagonist activity at human Gs-coupled PTGIR assessed as inhibition in beraprost-induced beta-arrestin 2 recruitment at 20 uM incubated for 30 mins followed by beraprost- addition and measured after 90 or 180 mins by pathhunter beta-arrestin assay relative to control; outline: as §1
[5] = target: T3, Glucose-dependent insulinotropic receptor (Homo sapiens) (UniProt Q8TDV5); experiment: Antagonist activity at human GPR119 assessed as inhibition in oleoylethanolamide-induced beta-arrestin 2 recruitment at 20 uM incubated for 30 mins followed by oleoylethanolamide addition and measured after 90 or 180 mins by pathhunter beta-arrestin assay relative to control; outline: as §1
T3 sequence (whole entry): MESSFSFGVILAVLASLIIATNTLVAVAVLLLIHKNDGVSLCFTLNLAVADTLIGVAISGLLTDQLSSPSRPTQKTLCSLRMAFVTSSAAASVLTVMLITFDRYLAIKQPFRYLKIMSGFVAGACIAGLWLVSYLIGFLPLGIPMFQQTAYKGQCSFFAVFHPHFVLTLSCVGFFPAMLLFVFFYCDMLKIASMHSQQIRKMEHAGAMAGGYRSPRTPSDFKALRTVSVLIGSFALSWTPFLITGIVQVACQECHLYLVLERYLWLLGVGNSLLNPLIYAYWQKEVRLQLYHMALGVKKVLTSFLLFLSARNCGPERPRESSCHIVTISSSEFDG

[6] = target: T4, Orexin receptor type 2 (Homo sapiens) (UniProt O43614); experiment: (§3) Antagonist activity at human Gq-coupled HCRTR2 expressed in CHOK1 cells assessed as inhibition in Orexin A-induced beta-arrestin 2 recruitment at 20 uM incubated for 30 mins followed by Orexin A addition and measured after 90 or 180 mins by pathhunter beta-arrestin assay relative to control; assay type: cell-based; outline: as §1
T4 sequence (whole entry): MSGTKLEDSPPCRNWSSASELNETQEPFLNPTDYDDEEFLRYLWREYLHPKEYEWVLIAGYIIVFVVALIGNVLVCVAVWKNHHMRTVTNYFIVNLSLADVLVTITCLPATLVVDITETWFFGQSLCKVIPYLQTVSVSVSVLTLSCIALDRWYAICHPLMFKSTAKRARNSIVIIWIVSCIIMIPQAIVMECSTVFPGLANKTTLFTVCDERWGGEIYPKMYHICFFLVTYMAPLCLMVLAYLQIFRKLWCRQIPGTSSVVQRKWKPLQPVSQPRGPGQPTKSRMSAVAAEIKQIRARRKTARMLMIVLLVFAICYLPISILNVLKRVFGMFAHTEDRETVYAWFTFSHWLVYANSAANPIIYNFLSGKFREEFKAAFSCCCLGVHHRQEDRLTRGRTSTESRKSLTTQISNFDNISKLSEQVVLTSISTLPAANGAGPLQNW

[7] = target: T5, Cannabinoid receptor 2 (Homo sapiens, UniProt P34972); experiment: Antagonist activity at human Gi/o-coupled CNR2 expressed in CHOK1 cells assessed as inhibition in CP55940-induced beta-arrestin 2 recruitment at 20 uM incubated for 30 mins followed by CP55940 addition and measured after 90 or 180 mins by pathhunter beta-arrestin assay relative to control; assay type: cell-based; outline: as §1
[8] = target: T6, Muscarinic acetylcholine receptor M4 (Homo sapiens) (UniProt P08173); experiment: as §2, with “Gs/Gi/o-coupled CHRM4” for “CCR8”, “acetylcholine-induced” for “CCL1-induced”, “acetylcholine” for “CCL1”; assay type: cell-based; outline: as §1
T6 sequence (whole entry): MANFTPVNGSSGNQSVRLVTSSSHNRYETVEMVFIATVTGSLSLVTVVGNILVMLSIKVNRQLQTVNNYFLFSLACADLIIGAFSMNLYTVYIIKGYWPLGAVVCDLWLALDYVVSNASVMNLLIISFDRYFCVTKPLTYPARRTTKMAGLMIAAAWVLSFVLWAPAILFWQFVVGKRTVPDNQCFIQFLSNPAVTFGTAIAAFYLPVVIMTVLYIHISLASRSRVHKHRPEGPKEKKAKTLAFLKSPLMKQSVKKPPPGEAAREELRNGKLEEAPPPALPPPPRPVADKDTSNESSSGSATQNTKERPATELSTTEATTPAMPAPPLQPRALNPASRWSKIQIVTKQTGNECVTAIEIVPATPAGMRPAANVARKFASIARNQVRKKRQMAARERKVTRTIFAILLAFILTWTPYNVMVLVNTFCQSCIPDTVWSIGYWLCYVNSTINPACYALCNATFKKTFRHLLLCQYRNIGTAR

[9] = target: D(2) dopamine receptor (Homo sapiens) (UniProt P14416); experiment: Antagonist activity at human Gi/o-coupled DRD2L expressed in CHOK1 cells assessed as inhibition in dopamine-induced beta-arrestin 2 recruitment at 20 uM incubated for 30 mins followed by dopamine addition and measured after 90 or 180 mins by pathhunter beta-arrestin assay relative to control; assay type: cell-based; outline: as §1
[10] = target: T7, Cannabinoid receptor 1 (Homo sapiens, UniProt P21554); experiment: Antagonist activity at human Gi/o-coupled CNR1 expressed in CHOK1 cells assessed as inhibition in CP55940-induced beta-arrestin 2 recruitment at 20 uM incubated for 30 mins followed by CP55940 addition and measured after 90 or 180 mins by pathhunter beta-arrestin assay relative to control; assay type: cell-based; outline: as §1
[11] = target: T8, Prolactin-releasing peptide receptor (Homo sapiens) (UniProt P49683); experiment: as §3, with “PRLHR” for “HCRTR2”, “prolactin releasing peptide (1 to 31)-induced” for “Orexin A-induced”, “prolactin releasing peptide (1 to 31)” for “Orexin A”; assay type: cell-based; outline: as §1
T8 sequence (whole entry): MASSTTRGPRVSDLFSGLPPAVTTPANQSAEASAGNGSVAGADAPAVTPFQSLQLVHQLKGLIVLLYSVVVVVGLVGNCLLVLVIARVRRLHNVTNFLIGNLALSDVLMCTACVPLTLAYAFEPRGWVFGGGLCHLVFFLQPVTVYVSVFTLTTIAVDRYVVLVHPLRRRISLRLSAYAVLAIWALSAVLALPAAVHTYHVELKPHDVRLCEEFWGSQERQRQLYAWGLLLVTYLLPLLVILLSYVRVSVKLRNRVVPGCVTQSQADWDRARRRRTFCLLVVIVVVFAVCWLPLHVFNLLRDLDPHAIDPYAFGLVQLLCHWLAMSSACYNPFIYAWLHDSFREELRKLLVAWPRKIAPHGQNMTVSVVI

[12] = system: Mus musculus; experiment: Suppression of drug-induced cocaine-seeking behavior in C57BL/6J mouse assessed as reduction in morphine-conditioned place preference at 60 nmol, icv administered 20 mins prior to behavioral morphine addition measured twice weekly for 7 weeks; assay type: functional, organism-based; details: in the assay text read “morphine-seeking” for “cocaine-seeking”
Outline: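 Male C57BL/6J mice, 7–11 weeks, 20–33 g. Three-compartment counterbalanced place conditioning. Test agent given i.c.v. in 10% Solutol HS 15/90% saline, 20 min before morphine (10 mg/kg i.p., in 0.9% saline). Mice then confined 40 min in the paired outer chamber. Saline i.p. conditioning in the opposite chamber followed 4 h later. Preference was scored in a 30 min automated test. n = 16–30/group; two-way ANOVA with Tukey post hoc.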

[13] = target: Histamine H1 receptor (Homo sapiens) (UniProt P35367); details: at 20 µM
[14] = system: Mus musculus; experiment: Suppression of drug-induced morphine-seeking behavior in C57BL/6J mouse assessed as reduction in stress-induced reinstatement of morphine-CPP at 60 nmol, icv administered 15 mins prior to testing by forced swim test
[15] = target: T2, Prostacyclin receptor; experiment: Antagonist activity at human Gs-coupled PTGIR assessed as inhibition in beraprost-induced beta-arrestin 2 recruitment incubated for 30 mins followed by beraprost- addition and measured after 90 or 180 mins by pathhunter beta-arrestin assay
Outline: as §1, with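 “min. […]” for “min.”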

[16] = target: T7, Cannabinoid receptor 1; experiment: (§4) Antagonist activity at human Gi/o-coupled CNR1 expressed in CHOK1 cells assessed as inhibition in CP55940-induced beta-arrestin 2 recruitment incubated for 30 mins followed by CP55940 addition and measured after 90 or 180 mins by pathhunter beta-arrestin assay; assay type: cell-based
Outline: as §1, with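 “min. […]” for “min.”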

[17] = target: T9, Neuropeptide S receptor (Homo sapiens, UniProt Q6W5P4); experiment: Antagonist activity at human Gq-coupled NPSR1b expressed in human U2OS cells assessed as inhibition in neuropeptide S-induced beta-arrestin 2 recruitment incubated for 30 mins followed by neuropeptide S addition and measured after 90 or 180 mins by pathhunter beta-arrestin assay; assay type: cell-based
T9 sequence (Q6W5P4 whole entry): T1 sequence (whole entry)
Outline: as §1, with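 “min. […]” for “min.”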

[18] = target: T5, Cannabinoid receptor 2; experiment: Antagonist activity at human Gi/o-coupled CNR2 expressed in CHOK1 cells assessed as inhibition in CP55940-induced beta-arrestin 2 recruitment incubated for 30 mins followed by CP55940 addition and measured after 90 or 180 mins by pathhunter beta-arrestin assay; assay type: cell-based
Outline: as §1, with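 “min. […]” for “min.”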

[19] = target: T10, Glucose-dependent insulinotropic receptor (Homo sapiens, UniProt Q8TDV5); experiment: Antagonist activity at human GPR119 expressed in human HEK293 cells assessed as inhibition in agonist-induced beta-arrestin 2 recruitment incubated for 30 mins followed by agonist addition and measured after 90 or 180 mins by pathhunter beta-arrestin assay; assay type: cell-based
T10 sequence (Q8TDV5 whole entry): T3 sequence (whole entry)
Outline: as §1, with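 “min. […]” for “min.”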

[20] = target: T11, Prolactin-releasing peptide receptor (Homo sapiens, UniProt P49683); experiment: as §4, with “Gq-coupled PRLHR” for “Gi/o-coupled CNR1”, “prolactin releasing peptide (1 to 31)-induced” for “CP55940-induced”, “prolactin releasing peptide (1 to 31)” for “CP55940”; assay type: cell-based
T11 sequence (P49683 whole entry): T8 sequence (whole entry)
Outline: as §1, with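 “min. […]” for “min.”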

Chain of C-X-C chemokine receptor type 4 (Homo sapiens) (P61073 whole entry): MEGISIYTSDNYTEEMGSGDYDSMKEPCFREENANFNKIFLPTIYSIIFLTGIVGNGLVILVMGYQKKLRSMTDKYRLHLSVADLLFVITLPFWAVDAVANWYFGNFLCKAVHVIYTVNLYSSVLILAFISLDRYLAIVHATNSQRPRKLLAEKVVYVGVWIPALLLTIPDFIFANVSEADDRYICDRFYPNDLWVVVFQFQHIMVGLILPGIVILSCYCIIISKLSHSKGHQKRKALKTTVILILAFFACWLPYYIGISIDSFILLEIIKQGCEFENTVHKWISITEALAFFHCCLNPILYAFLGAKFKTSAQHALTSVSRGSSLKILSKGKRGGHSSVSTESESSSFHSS
T7 sequence (P21554 whole entry): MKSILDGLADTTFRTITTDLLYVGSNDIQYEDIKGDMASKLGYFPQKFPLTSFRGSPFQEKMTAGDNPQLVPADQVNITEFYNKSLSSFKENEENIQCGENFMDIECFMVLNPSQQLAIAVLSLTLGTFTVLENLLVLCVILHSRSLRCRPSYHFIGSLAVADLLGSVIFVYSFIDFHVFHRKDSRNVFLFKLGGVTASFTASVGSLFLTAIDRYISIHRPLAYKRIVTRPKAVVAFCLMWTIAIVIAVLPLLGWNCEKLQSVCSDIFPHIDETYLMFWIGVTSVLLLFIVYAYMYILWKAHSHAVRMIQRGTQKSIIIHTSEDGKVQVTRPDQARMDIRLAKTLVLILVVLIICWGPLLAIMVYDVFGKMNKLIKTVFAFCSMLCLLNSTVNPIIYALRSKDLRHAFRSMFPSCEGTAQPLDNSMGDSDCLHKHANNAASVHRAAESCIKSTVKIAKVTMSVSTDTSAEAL
T5 sequence (P34972 whole entry): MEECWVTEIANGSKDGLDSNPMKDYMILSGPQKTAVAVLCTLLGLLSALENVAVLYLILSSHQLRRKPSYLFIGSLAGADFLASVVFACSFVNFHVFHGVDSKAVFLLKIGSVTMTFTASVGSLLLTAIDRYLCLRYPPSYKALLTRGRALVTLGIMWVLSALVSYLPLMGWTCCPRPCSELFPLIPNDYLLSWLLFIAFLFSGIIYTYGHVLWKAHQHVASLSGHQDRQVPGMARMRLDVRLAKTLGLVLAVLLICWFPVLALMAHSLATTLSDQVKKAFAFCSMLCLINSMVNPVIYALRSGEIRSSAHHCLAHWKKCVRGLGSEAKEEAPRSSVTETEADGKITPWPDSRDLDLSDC
T2 sequence (P43119 whole entry): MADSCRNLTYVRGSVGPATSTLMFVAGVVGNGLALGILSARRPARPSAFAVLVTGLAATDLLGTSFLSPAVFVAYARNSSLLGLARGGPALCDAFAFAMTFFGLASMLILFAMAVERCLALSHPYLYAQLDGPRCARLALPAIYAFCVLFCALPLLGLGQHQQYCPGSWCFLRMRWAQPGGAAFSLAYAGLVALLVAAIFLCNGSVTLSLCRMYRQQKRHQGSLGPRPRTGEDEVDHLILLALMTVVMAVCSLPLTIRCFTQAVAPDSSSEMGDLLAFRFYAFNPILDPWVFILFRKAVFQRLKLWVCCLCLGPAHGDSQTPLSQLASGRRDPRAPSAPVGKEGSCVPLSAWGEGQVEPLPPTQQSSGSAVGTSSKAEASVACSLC
Chain of C-C chemokine receptor type 8 (P51685 whole entry): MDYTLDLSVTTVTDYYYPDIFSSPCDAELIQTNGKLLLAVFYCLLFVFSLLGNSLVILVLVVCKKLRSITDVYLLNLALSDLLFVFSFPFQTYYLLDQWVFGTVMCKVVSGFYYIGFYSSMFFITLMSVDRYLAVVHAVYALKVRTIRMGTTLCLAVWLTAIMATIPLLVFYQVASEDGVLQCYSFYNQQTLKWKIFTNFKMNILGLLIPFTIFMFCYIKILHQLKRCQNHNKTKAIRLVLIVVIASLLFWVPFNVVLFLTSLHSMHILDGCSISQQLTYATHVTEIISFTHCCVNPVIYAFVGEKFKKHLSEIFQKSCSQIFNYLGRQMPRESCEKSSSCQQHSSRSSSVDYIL
Chain of D(2) dopamine receptor (Homo sapiens) (P14416 whole entry): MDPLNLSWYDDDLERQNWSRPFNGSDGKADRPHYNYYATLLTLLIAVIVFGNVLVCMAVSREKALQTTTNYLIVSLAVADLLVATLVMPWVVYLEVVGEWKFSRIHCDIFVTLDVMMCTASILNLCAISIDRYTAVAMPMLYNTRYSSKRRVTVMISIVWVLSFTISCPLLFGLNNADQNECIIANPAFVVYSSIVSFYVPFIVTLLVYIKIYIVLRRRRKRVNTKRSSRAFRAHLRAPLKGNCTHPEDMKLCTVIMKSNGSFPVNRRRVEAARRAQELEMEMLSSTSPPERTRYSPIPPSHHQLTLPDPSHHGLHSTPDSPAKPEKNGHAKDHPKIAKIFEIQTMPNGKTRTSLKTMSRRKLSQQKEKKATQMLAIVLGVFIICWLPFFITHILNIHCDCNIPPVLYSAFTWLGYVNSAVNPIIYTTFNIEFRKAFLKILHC
Chain of Histamine H1 receptor (Homo sapiens) (P35367 whole entry): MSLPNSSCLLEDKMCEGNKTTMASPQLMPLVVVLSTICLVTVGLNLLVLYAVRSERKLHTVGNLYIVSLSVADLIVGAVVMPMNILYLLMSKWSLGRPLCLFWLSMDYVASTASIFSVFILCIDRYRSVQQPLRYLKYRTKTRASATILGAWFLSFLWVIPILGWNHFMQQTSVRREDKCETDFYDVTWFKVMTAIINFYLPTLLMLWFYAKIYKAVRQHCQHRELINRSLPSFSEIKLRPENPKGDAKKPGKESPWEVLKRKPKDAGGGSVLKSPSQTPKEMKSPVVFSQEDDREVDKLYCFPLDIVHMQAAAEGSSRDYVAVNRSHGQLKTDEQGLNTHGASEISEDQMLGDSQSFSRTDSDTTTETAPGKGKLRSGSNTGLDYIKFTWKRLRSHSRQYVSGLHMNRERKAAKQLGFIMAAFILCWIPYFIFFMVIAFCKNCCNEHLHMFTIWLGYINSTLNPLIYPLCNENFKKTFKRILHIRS

| inhibition [1] | inhibition [2] | inhibition [3] | inhibition [4] | inhibition [5] | inhibition [6] | inhibition [7] | inhibition [8] | inhibition [9] | inhibition [10] | inhibition [11] | inhibition [13] | IC50 [15] | IC50 [16] | IC50 [17] | IC50 [18] | IC50 [19] | IC50 [20] | SMILES | Activity [12] | Activity [14] |
| --- | --- | --- | --- | --- | --- | --- | --- | --- | --- | --- | --- | --- | --- | --- | --- | --- | --- | --- | --- | --- |
| -3% | 21% | 5% | 8% | 8% | 9% | 20% | 4% | 102% | 35% | 1% |  |  |  |  |  |  |  | COC(=O)[C@@H]1[C@H]2C[C@H]3c4[nH]c5ccccc5c4CCN3C[C@@H]2CC[C@@H]1O |  |  |
|  | 10% | 8% | -3% | 3% | 9% | 11% | -8% | -10% | 0% | 3% | 5% |  |  |  |  |  |  | CC[C@]12CCCN3CCc4c(n(c5ccccc45)[C@@](O)(C(=O)OC)C1)[C@@H]32 | inactive | inactive |
| 24% | 40% | 65% | 84% | 35% | 10% | 39% | 67% | 11% | 26% | 70% | 16% |  |  |  |  |  |  | CC[C@@]12C=C(C(=O)OC)n3c(c(c4ccccc43)CCN(/C=C/C(=O)OC)CCC1)[C@@H]2c1ccc(O)cc1 |  |  |
|  | 4% | 28% | 41% | 2% | 8% | 17% | 43% | 98% | 1% | 18% | 21% |  |  |  |  |  |  | CC[C@@]1(CC(=O)NC2CCCC2)CCCN2CCc3c([nH]c4ccccc34)[C@@H]21 |  |  |
| -10% | -10% | 6% | 22% | 5% | 16% | 13% | 22% | -5% | 0% | -7% | -3% |  |  |  |  |  |  | CC[C@]12CCCN3CC[C@]4(C(=O)c5ccccc5N4C(=O)C1)[C@@H]32 |  |  |
|  | -9% | 17% | 22% | -2% | -4% | 2% | 24% | 0% | 4% | 26% | 8% |  |  |  |  |  |  | CC[C@@]1(CC(=O)OC)CCCN2CC[C@]3(O)C(=Nc4ccccc43)[C@@H]21 |  |  |
|  |  |  |  |  |  |  |  |  |  |  |  | 12.5 µM | 4.95 µM | 3.9 µM | 25.7 µM | 4.62 µM | 13.8 µM | CC[C@]12CCCN(C(=O)c3cccc(Br)c3)CCc3c(n(c4ccccc34)C(=O)C1)[C@@H]2OC |  |  |
